Two compounds from ChEMBL document CHEMBL5331102, “Novel S1R agonists counteracting NMDA excitotoxicity and oxidative stress: A step forward in the discovery of neuroprotective agents” (Eur J Med Chem, 2023) can be followed below.

Series [1] can be described thus: Toxicity in Zebrafish embryos assessed as morphological abnormality by observing short and up-curved tail at 10 uM incubated for 5 days by Teratogenic test. Also noted: species or system Danio rerio. As to conditions: in vivo, 120 h, time 5 day. The gist of the method: (§1)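 Tg(GFAP:GFP) zebrafish embryos, 8 per group, exposed from 1 h post-fertilization to increasing compound concentrations at 28 °C for about 5 days without medium change; mortality, developmental defects and morphology score assessed at 5 dpf.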

In series [2] the test system is LoVo. The experiment in a line: Cytotoxicity against human LoVo cells assessed as reduction in cell survival rate at 100 uM incubated for 48 to 72 hrs by MTT assay. In kind it is toxicity, cell-based. As to conditions: time 48-72 hrs. The gist of the method: (§2)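 Cancer lines grown in Ham's F-12K or DMEM with 10% FBS, used in exponential growth; seeded 2500 cells/well, exposed to 0.1–100 μM for 24, 48 and 72 h continuous. Viability by CellTiter 96 AQueous One (tetrazolium) absorbance at 490 nm; three independent experiments in quadruplicate, % survival vs untreated.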

A short description of series [3]: Toxicity in Zebrafish embryos assessed as variation in embryo morphology score at 1 uM incubated for 5 days by Teratogenic test. Further details: species or system Danio rerio. As to conditions: in vivo, 120 h, time 5 day. The gist of the method:
as §1

Series [4] has as its system PC-12. The series can be described thus: Neuroprotective activity in rat PC12 cells assessed as induction of NGF-mediated neurite outgrowth at 0.1 to 5 uM in presence of NE-100 by neurite outgrowth assay. The class given is functional, cell-based. The settings on record: dose 0.1-5 µM. The gist of the method:
(§3)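 PC12 cells stimulated with NGF (2.5 nM) and treated with compound up to 5 μM, alone or after pre-treatment with S1R antagonist NE-100 (3 μM); read-out is percentage of cells bearing neurite sprouts; mean ± SEM of three independent experiments.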

The nature of series [5]: Toxicity in Zebrafish embryos assessed as morphological abnormality by observing oedema at 10 uM incubated for 5 days by Teratogenic test. Also noted: species or system Danio rerio, Embryo. As to conditions: in vivo, 120 h, time 5 day. The procedure, abridged: as §1
Series [6] concerns PANC-1. The series can be described thus: Cytotoxicity against human PANC-1 cells assessed as reduction in cell survival rate at <=10 uM incubated for 24 to 72 hrs by MTT assay. The class given is toxicity, cell-based. As to conditions: panc-1, 10 µM, time 24-72 hrs. The procedure, abridged: as §2
For orientation: Formazan colour is commonly taken as a measure of viable cells.

Series [7] in a line: Toxicity in Zebrafish embryos assessed as death at 10 uM incubated for 5 days by Teratogenic test. Further details: species or system Danio rerio, Embryo. The settings on record: in vivo, time 5 day, read-out: Activity. The gist of the method:
(§4)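 Tg(GFAP:GFP) zebrafish embryos from 2 female × 1 male matings, 8 embryos per control or concentration, exposed from 1 h post-fertilization and kept at 28 °C for about 5 days without medium change. At 5 dpf (120 h) mortality and developmental abnormalities (tail shape, heart, pigmentation) were scored, with morphology given a severity score.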

Series [8] concerns PC-12. The series can be described thus: Cytotoxicity against rat PC12 cells assessed as reduction in cell viability at <1 uM incubated for 24 hrs by MTT assay. In kind it is toxicity, cell-based. As to conditions: pc-12, 24 h.
Series [9] has as its system SH-SY5Y. The experiment in a line: Cytotoxicity against human SH-SY5Y cells assessed as cell death at 0.1 to 50 uM incubated for 72 hrs by MTT assay. The class given is toxicity, cell-based. As to conditions: dose 0.1-50 µM. The procedure, abridged:
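SH-SY5Y cells kept in DMEM/10% FBS, 2 mM glutamine, 37 °C, 5% CO2; ~7000 cells/well, after 1 day given compound (six concentrations, 0.1–100 μM; DMSO stocks 10 mM) in 2% FBS medium for 72 h. MTT (0.5% w/v, 2 h), formazan dissolved in DMSO, absorbance read; triplicates, % of untreated control.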

In series [10] the test system is PC-12. The experiment in a line: Neuroprotective activity in rat PC12 cells assessed as induction of NGF-mediated neurite outgrowth at 0.5 uM by neurite outgrowth assay (Rvb=26 +/- 4%). The class given is functional. The gist of the method:
as §3

The nature of series [11]: Toxicity in Zebrafish embryos assessed as morphological abnormality by observing poor pigmentation at 10 uM incubated for 5 days by Teratogenic test. Also noted: species or system Danio rerio, Embryo. As to conditions: in vivo, 120 h, time 5 day. The procedure, abridged: as §1
Series [12] can be described thus: Thermodynamic solubility of the compound in HC1/KCl buffer at pH 1.2 incubated for 24 hrs. The class given is physicochemical. The settings on record: HCl/KCl buffer, read-out: Therm_solubility. The procedure, abridged: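 10 mM DMSO stock diluted 1:100 into buffer (HCl/KCl pH 1.2; KH2PO4/NaOH pH 6.8; KH2PO4/Na2HPO4 pH 7.4), 1% v/v DMSO final; shaken 24 h at 1200 rpm, filtered through 0.45 μm polycarbonate membrane, filtrate diluted 1:1 with MeOH and analysed.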

The test system of series [13] is PC-12. The experiment in a line: Neuroprotective activity in rat PC12 cells assessed as induction of NGF-mediated neurite outgrowth at 0.1 to 5 uM by neurite outgrowth assay. The class given is functional, cell-based. The settings on record: dose 0.1-5 µM. The procedure, abridged:
as §3

A short description of series [14]: Toxicity in Zebrafish embryos assessed as increase in embryo vitality structure damage at 10 to 50 uM incubated for 5 days by Teratogenic test. The settings on record: in vivo, 120 h, dose 10-50 µM, time 5 day. Further details: species or system Danio rerio. The gist of the method:
as §4

Series [15] can be described thus: Toxicity in Zebrafish embryos assessed as morphological abnormality by observing inflated swim bladder at 10 uM incubated for 5 days by Teratogenic test. The class given is tissue-based, Danio rerio, Embryo. As to conditions: in vivo, 120 h, time 5 day. The gist of the method: as §1
Series [16] concerns PC-12. The experiment in a line: Cytotoxicity against rat PC12 cells assessed as reduction in cell viability at <5 uM incubated for 24 hrs by MTT assay. The class given is toxicity, cell-based. The settings on record: pc-12, 24 h.

In brackets after ≈: the same amount, converted by molar mass. Activity calls are given as the source filed them. No cut-off for these calls is given here.

For the compound `c1ccc(CC2CCN(CCOc3ccccc3)CC2)cc1`, the Activity in [1] was 75%; in series [2] it was 40%; in series [3], “Non-Toxic”; in [5], “Toxic”; in series [6], “Non-Toxic”; in [8], “Non-Toxic”. Moreover, the Activity entry was “Non-Toxic” in [9]; 37% in [10]; “Toxic” in series [11]; “Dose-Dependent Effect” in series [13]; “Toxic” in series [14]; “Toxic” in [15]. In addition, in series [4], the outcome was inactive. Also, the mortality at 120 h, 10 µM in series [7] is 50%. For the same compound, the solubility thermodynamic at 24 h in [12] stood at 7800 µg/mL (≈ 26.4 mM).

Take `c1ccc(CC2CCN(CCCOc3ccccc3)CC2)cc1`: the Activity result is “Toxic” in series [1]; 40% in series [2]; “Non-Toxic” in series [3]; “Non-Toxic” in [16]; “Non-Toxic” in [6]; “Non-Toxic” in series [9]. Moreover, the Activity entry in [13] is “Dose-Dependent Effect”; in series [14], “Toxic”. Moreover, the outcome in [4] was inactive. Also, in [7], the mortality at 120 h, 10 µM turned out to be 100%. Also, in series [12], the solubility thermodynamic at 24 h came to 2800 µg/mL (≈ 9.05 mM).
